Screening data deposited in PubChem BioAssay by several laboratories.
Compounds with a hit are over-represented: about 1.8% of the library has one in this group of screens.
RanGTP-Impb inh – inhibitors of RanGTP-importin-beta interaction, primary screen, biochemical, FRET, CFP-Ran, YFP-importin-beta, homogeneous. cell-free CFP-Ran/YFP-importin-beta FRET ratio. inhibition, % (concentration not given with the values). hit rate 1.1% among 300,000. AID 2216;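 active = more than half of the replicate wells show a fall in the fluorescence ratio signal beyond about 16%, limit read from the data, passing the limit was not always enough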
Runt-SMMHC FRET – Runt domain-CBFb-SMMHC interaction inhibition | Cerulean-Runt/Venus-CBFb-SMMHC FRET ratio 530/480, 1 h | Q01196+Q13951 | inhibition, % at 20 µM | hit rate 0.74% among 220,000;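 active = mean inhibition across duplicate retests at 20 µM reaching about 50%, limit read from the data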;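 note: inhibitors lower the FRET ratio by blocking Runt binding to CBFb-SMMHC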
Target sequence (Q01196 whole entry, looked up, the tested form may be a part): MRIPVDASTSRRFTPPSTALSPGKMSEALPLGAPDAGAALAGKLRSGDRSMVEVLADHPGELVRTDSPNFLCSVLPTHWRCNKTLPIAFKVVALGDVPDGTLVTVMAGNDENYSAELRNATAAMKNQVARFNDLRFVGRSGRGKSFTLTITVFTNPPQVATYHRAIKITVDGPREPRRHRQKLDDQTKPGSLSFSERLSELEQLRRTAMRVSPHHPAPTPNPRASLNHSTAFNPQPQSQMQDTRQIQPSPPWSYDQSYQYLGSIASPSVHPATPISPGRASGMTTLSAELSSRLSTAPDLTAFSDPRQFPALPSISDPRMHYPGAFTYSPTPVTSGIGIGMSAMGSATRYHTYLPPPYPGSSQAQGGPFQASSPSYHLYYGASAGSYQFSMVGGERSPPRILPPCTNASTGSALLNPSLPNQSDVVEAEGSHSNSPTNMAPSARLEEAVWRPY
Target sequence (Q13951 whole entry, looked up, the tested form may be a part): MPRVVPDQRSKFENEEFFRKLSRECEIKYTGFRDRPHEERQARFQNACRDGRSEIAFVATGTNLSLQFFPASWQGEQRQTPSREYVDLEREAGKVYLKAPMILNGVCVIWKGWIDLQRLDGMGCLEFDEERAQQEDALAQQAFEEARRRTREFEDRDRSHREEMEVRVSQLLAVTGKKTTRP
Runt-CBFb FRET – Runt domain-CBFb interaction inhibition; Q01196+Q13951; Cerulean-Runt/Venus-CBFb FRET ratio 530/480, 1 h; inhibition, % at 20 µM; hit rate 0.46% among 220,000;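 active = inhibition over about 50% at 20 µM in the single-dose screen, limit read from the data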
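test system = Cerulean-Runt domain fusion protein, energy donor | probe or stimulus = Venus-CBFb binding partner, 100 nM | incubation = two 1 h room-temperature incubations shielded from light | detection = fluorescence energy transfer, 422 nm excitation, 530/480 nm emission | measure = loss of energy transfer signal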
Hck-Nef inh – inhibitors of human Hck kinase activated by Nef; hit rate 0.68% among 220,000; inhibition, % at 20 µM; Recombinant Hck-YEEI plus Nef, Z-Lyte FRET kinase assay; AID 463187;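 active = Hck-Nef kinase inhibition above about 50%, limit read from the data; inactive = inhibition below that limit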
A number is an active result; - = inactive; ? = inconclusive; . = no result given; + = active, no number.

SMILES	RanGTP-Impb inh	Runt-SMMHC FRET	Runt-CBFb FRET	Hck-Nef inh
O=C(Cc1ccsc1)N1CCc2c([nH]c3ccccc23)C1c1ccccn1 (configuration not stated)	29	-	-	-
CC(=O)N1CCc2c(sc(NC(=O)CN3C(=O)CCC3=O)c2C(N)=O)C1	23	-	-	-
N=C(SC1CC(=O)N(c2ccc(F)cc2)C1=O)N1N=C(c2ccccc2)CC1c1ccccc1 (configuration not stated)	-	-	-	-
CCc1cc2c(COC(=O)c3c(C)noc3C)cc(=O)oc2cc1O	18	86	51	-
NC(=O)Cn1cnc2c(nnn2-c2ccc(F)cc2)c1=O	-	.	.	.
COc1cc2c(cc1OC)C1(Nc3c-2c(Cc2ccccc2)nn3-c2ccccc2)C(=O)Nc2ccccc21 (configuration not stated)	24.5	-	-	-
CC(=O)Nc1sc2c(c1-c1nc3ccccc3s1)CCN(C(C)C)C2	.	85.4	-	-
N#Cc1c2c(c(NCCCN3CCOCC3)n3c1nc1ccccc13)CCC2	-	-	-	60.6
COC(=O)CCc1c(C)c(C#N)c2nc3ccccc3n2c1N1CCCC1	17.2	-	-	-
O=S(=O)(c1ccc(N2CCC(c3ccc(Cl)cc3)=N2)cc1)N(CCO)CCO	?	108.0	-	81.6
CN(C)C(CNC(=O)CCCN1C(=O)c2cccc3cccc(c23)C1=O)c1ccccc1 (configuration not stated)	-	.	.	.
CCOCCCNC(=S)N1CCC(C(=O)c2ccc3c(c2)OCCO3)CC1	-	-	-	-
Cc1ccc(C(OCCN(C)C)c2cccc(C(F)(F)F)c2)cc1 (configuration not stated)	-	-	-	-
O=C(CSc1nnc(CNC(=O)c2ccc(F)cc2)o1)NCC1CCCO1 (configuration not stated)	-	.	.	.
COc1ccccc1-n1c(N)c(C(=O)NCC2CCCO2)c2nc3ccccc3nc21 (configuration not stated)	57.3	-	-	-
Cc1nn(-c2ccccc2)c2sc(C(=O)NNC(=O)COc3cccc4ccccc34)cc12	-	-	-	-
COC(=O)c1c(C(=O)OC)c(-c2ccccc2)n2c1CS(=O)(=O)C2	21.5	-	-	-
Cc1ncoc1C(=O)N1CCc2c([nH]c3ccccc23)C1C1CCCCC1 (configuration not stated)	?	-	-	-
COC(=O)C1=CN(Cc2ccc(C)cc2)C=C(C(=O)OC)C1c1cc(OC)c(OC)c(OC)c1	-	.	.	.
CCOC(=O)N1CCN(C(=O)c2ccc3c(SCC(=O)O)c4c(nc3c2)CCCC4)CC1	-	-	-	-
Cc1occc1C(=O)NNC1=CC(=O)CC(C)(C)C1	26	-	-	-
C[n+]1cccc(C(=O)Nc2ccccc2)c1	-	.	.	.
O=C(O)c1ccc(N/N=C/c2ccc(-c3ccccc3Cl)o2)cc1	54.2	81.2	-	66.7
CN(C)CCCNc1c2ccccc2nc2ccccc12	107.6	.	.	.
Cc1cc(N2C(=O)C(O)=C(C(=O)c3ccc(C)o3)C2c2cccs2)no1 (configuration not stated)	-	-	-	-
SMILES	RanGTP-Impb inh	Runt-SMMHC FRET	Runt-CBFb FRET	Hck-Nef inh
C(=C\c1nccc2c1[nH]c1ccccc12)/c1ccccc1	-	80	-	164
O=C(NCCN1CCOCC1)c1c(O)nc2ccccn2c1=O	-	.	.	.
CS(=O)(=O)Nc1nnc(CCc2ccccc2)s1	-	.	.	.
CCCc1ccc2oc(C(=O)NCCCN3CCOCC3)c(C)c2c1	-	.	.	.
Cc1nnc(SCc2cc(=O)oc3cc(O)ccc23)n1Cc1ccccc1	-	127	85	-
O=C(NCCO)c1cc(-c2cc(C(=O)NCCO)c3ccccc3n2)nc2ccccc12	-	.	.	.
Cc1ccc(S(=O)(=O)c2c(N)n(CCCO)c3nc4ccccc4nc23)cc1	-	-	-	81.3
N=c1c(C(=O)NCC2CCCO2)cc2c(=O)n3ccccc3nc2n1C1CCCCC1 (configuration not stated)	-	.	.	.
COc1ccccc1CCNC(=O)C(=O)NCCC1CCCCN1S(=O)(=O)c1ccccc1 (configuration not stated)	37.2	.	.	.
CCOC(=O)N1CCN(CC(O)COc2ccc3c(c2)CCC3)CC1 (configuration not stated)	-	.	.	.
COc1ccc(CC(=O)O)cc1O	-	-	-	-
Cc1cccc(-n2c(O)c(C=Nc3ccccc3O)c3ccccc3c2=O)n1	30	-	-	-
CC1(C)CN(c2cccc(Br)c2)C1=O	-	-	-	-
CCCN(CCC)c1nc2ccccc2nc1C(C#N)C(=O)OCCOC (configuration not stated)	36.8	-	-	-
O=C(NCCO)c1cccc2c1-c1ccccc1C2=O	-	-	-	-
CCOc1cc(/C=C2\N=C(SC)SC2=O)cc([N+](=O)[O-])c1OC(C)=O	-	-	-	-
O=C(NCc1cccs1)C1CCCN(c2ncccn2)C1 (configuration not stated)	-	-	-	-
O=C1CCC/C1=C\c1ccccc1	149.3	-	-	-
COc1cc(C(=O)NCCCNc2nc3cc(C)c(C)cc3cc2C#N)cc(OC)c1OC	49.7	-	.	-
CCOC(=O)C1(Cc2cccc(OC)c2)CCN(CCO)CC1	-	-	-	-
Cc1ccc(S(=O)(=O)NC(C(=O)Oc2ccc3c(C)c(Cl)c(=O)oc3c2)c2ccccc2)cc1 (configuration not stated)	72.3	59.3	63.7	88.5
O=C(O)C1CCCC2CN3CCc4c([nH]c5ccccc45)C3C(O)C21 (configuration not stated)	30.0	.	.	.
COc1ccc(Cn2c(=N)c(C(=O)NC3CCCCC3)cc3c(=O)n4ccccc4nc32)cc1	28	.	.	.
Cc1cccc(N(C)S(=O)(=O)c2nnc(NC(=O)c3ccco3)s2)c1	175.8	.	.	.
Cn1c(=O)c(C(=O)COC(=O)c2cc(-c3ccco3)nc3ccccc23)c(N)n(CC2CC2)c1=O	-	-	-	50.7
SMILES	RanGTP-Impb inh	Runt-SMMHC FRET	Runt-CBFb FRET	Hck-Nef inh
CCCN(CC(=O)Nc1cc(Cl)ccc1Cl)C(=O)c1ccccc1SCC(=O)N1CCCC1	-	.	.	.
CN1CCN(C(=O)c2cc3c(=O)n4ccccc4nc3s2)CC1	19.7	.	.	.
COc1ccc(NC(=O)CCNS(=O)(=O)c2ccc(C)c(C)c2)cc1OC	-	.	.	.
CCN(C)c1ccc(/C=N\n2nnnc2N)cc1	-	53.9	-	54.2
CCNC(=O)NC(=O)COC(=O)c1ccccc1SCC(=O)NC(=O)NCC	-	-	-	109.3
CCOC(=O)C1CCN(C(=O)c2ccc3nc(-c4ccc(OC)cc4)c(-c4ccc(OC)cc4)nc3c2)CC1	24	.	.	.
Cc1ccc(SCc2nc3ncccn3c2Br)cc1	-	-	-	-
Cc1ccc(CNC(=O)c2cc3c(=O)n4ccccc4nc3n(CC3CCCO3)c2=N)cc1 (configuration not stated)	-	63	-	-
Cc1oc(C)c2c(=O)ccc3c(c12)OC(N)=C(C#N)C3c1ccccc1Cl (configuration not stated)	27.9	-	-	-
COc1cc(OC)c(OC)cc1/C=N/Nc1nc2ccccc2[nH]1	-	-	-	-
